Assay results gathered from unrelated publications.
Target: Serine/threonine-protein kinase PAK 1 (PAK1, Homo sapiens, UniProt Q13153)

O=C1Nc2ccc(Cl)cc2C1=Cc1cc(Cl)c(O)c(Cl)c1 — remaining signal (cell-free assay; 0.5 µM): 97.2%
Cc1sc(C(=O)NC2COC2)cc1-n1cc(NC(=O)Nc2c(F)cccc2Cl)cn1 — remaining activity (enzyme activity; inhibitor; 10 µM): 104%
CC(C)(O)[C@H]1CC[C@H](Nc2ccc3ncc(-c4cccc(C(F)(F)F)c4)n3n2)CC1 — remaining activity (enzyme activity; inhibitor; 1 µM): 92.7%
CC(=O)C1=C(C)N(c2cccc(C(F)(F)F)c2)C(=O)N[C@@H]1c1ccc(C#N)nc1 — remaining binding (cell-free assay; competition with immobilised ligand; 1 µM): 91.2%
Nc1ncnc2occ(-c3ccc(NC(=O)Nc4cc(C(F)(F)F)ccc4F)cc3)c12 — remaining signal (cell-free assay; inhibitor; 20 µM): 41%
Cc1c(NC(=O)c2cc(C(N)=O)nc3cc(F)ccc23)c(C(F)(F)F)nn1Cc1ccc(C(C)(C)C)cc1 — remaining binding (cell-free assay; competition with immobilised ligand; 1 µM): 98%
CN(C)C1CCN(CC#Cc2nn(C3CCCC3)c3nc(NCc4ccccc4)ncc23)C1 (stereo not shown) — inhibition (enzyme activity; inhibitor; FRET; 1 µM): 4%
O=S(=O)(Nc1cc(Sc2ncn[nH]2)c(O)c2ccccc12)c1ccc(-c2ccccc2)cc1 — remaining activity (enzyme activity; inhibitor; 1 µM): ≥ 75%
Nc1cnc(N2CCc3cc(S(=O)(=O)Nc4c(F)cc(Cl)cc4F)cc(N4CCCC4=O)c32)nc1 — remaining binding (cell-free assay; competition with immobilised ligand; 1 µM): 89%
Oc1ccc(-c2nc(-c3ccncc3)c(-c3ccc(F)cc3)[nH]2)cc1 — remaining signal (cell-free assay; 0.5 µM): 97.3%
C=CC(=O)Nc1cc(Nc2nccc(Nc3cc(Cl)c(F)cc3C(C)(C)O)n2)c(OC)cc1N1CC[C@@H](N(C)C)C1 — inhibition (enzyme activity; inhibitor; 1 µM): -9%
COc1ccc2c(c1)O[C@@H](c1ccc(OC)c(OC)c1)C[C@H]2NC(=O)C1(c2ccc3c(c2)OC(F)(F)O3)CC1 — remaining binding (cell-free assay; competition with immobilised ligand; 1 µM): 89%
O=C(Nc1cnn(-c2csc(C(=O)NC3COC3)c2)c1)Nc1c(F)cccc1Cl — remaining activity (enzyme activity; inhibitor; 5 µM): 81.2%
CCc1ccccc1C(=O)Nc1n[nH]c2c(C)c(F)c(C3C(C#N)=C(C)N(C)C(C)=C3C#N)cc12 — remaining binding (cell-free assay; competition with immobilised ligand; 1 µM): 82%
COc1cc2ncnc(Nc3ccc(Oc4ccccc4)c(C)c3C)c2cc1OC — inhibition (enzyme activity; inhibitor; 1 µM): 5%
CC(C)(C)c1nc(-c2cccc(NS(=O)(=O)c3c(F)cccc3F)c2F)c(-c2ccnc(N)n2)s1 — remaining activity (enzyme activity; inhibitor; radiometric; 1 µM): 91%
CCOC(=O)c1cc2cc(-c3cc(C(=O)NCc4ccc(C(=O)O)cc4)nn3C)ccc2[nH]1 — remaining binding (cell-free assay; competition with immobilised ligand; 0.1 µM): 92%
O=C1NC(=O)c2cc(Nc3ccc(F)cc3)c(Nc3ccc(F)cc3)cc21 — remaining signal (cell-free assay; 0.5 µM): 95.5%
O=C(CSc1nc2nccnc2c(=O)n1CCc1ccccc1)Nc1nccs1 — inhibition (enzyme activity; inhibitor; 10 µM): 19%
